These results are taken from ChEMBL document CHEMBL1122401, “Synthesis and pharmacological activity of 6-[(E)-2-(2,6,6-trimethyl-1-cyclohexen-1-yl)ethen-1-yl]- and 6-(1,2,3,4-tetrahydro-1,1,4,4-tetramethyl-6-naphthyl)-2-naphthalenecarboxylic acids” (1983).

Some results are limits rather than exact numbers.

Assay [1] is described as follows: Relative activity as reciprocal of the ratio of ED50 (retinoid) / ED50 (retinoic acid) when control was 3 x 10e-11. Type of assay: functional.
The test system of assay [2] is Cricetinae gen. sp. The experiment in a line: Reversal of keratinization process in hamster tracheal organ culture at concentration of 10e-9 M expressed as percent of active cultures out of 7 cultures. Format: functional, Trachea.
Assay [3] has as its system Cricetinae gen. sp. Briefly: Reversal of keratinization process in hamster tracheal organ culture at concentration of 10e-10 M expressed as percent of active cultures out of 22 cultures. Format: functional, Trachea.
Assay [4] concerns Cricetinae gen. sp. The experiment in a line: Reversal of keratinization process in hamster tracheal organ culture at concentration of 10e-11 M expressed as percent of active cultures out of 22 cultures. Type of assay: functional, Trachea.
Assay [5] concerns Cricetinae gen. sp. The experiment in a line: Reversal of keratinization process in hamster tracheal organ culture at concentration of 10e-12 M expressed as percent of active cultures out of 15 cultures. Format: functional, Trachea.
For assay [6], the target named is T1, Ornithine decarboxylase (Mus musculus) (UniProt P00860).
T1 sequence (whole entry): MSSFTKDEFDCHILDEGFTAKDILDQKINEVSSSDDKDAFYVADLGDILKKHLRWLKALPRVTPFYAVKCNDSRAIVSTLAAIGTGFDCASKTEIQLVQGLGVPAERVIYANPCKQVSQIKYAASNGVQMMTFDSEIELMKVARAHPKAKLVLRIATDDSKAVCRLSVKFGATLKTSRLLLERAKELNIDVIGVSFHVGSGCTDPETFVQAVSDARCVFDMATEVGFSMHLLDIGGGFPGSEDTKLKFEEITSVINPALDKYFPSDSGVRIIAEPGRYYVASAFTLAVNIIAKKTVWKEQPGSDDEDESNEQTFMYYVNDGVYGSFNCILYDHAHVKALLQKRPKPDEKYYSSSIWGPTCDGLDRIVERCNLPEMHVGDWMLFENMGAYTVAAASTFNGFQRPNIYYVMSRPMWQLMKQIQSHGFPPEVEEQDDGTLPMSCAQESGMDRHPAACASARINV
The experiment in a line: Percent inhibition of induction of ODC(ornithine decarboxylase) by TPA in mouse skin at a dose of 1.7 nmol. Summed up:
(§1)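 ODC induction by the tumour-promoting phorbol ester TPA, measured in mouse dorsal epidermis. Retinoid was tested at 1.7 or 17 nmol dose levels. Activity is expressed as a percentage of that of retinoic acid at the same dose.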

Assay [7] addresses T1, Ornithine decarboxylase (Mus musculus). The experiment in a line: Percent inhibition of induction of ODC(ornithine decarboxylase) by TPA in mouse skin at a dose of 17.0 nmol. Summed up:
as §1

Assay [8] in a line: Relative activity as reciprocal of the ratio of ED50 (retinoid) / ED50 (retinoic acid) when control was 7 x 10e-12. Type of assay: functional.
Assay [9] has as its system Cricetinae gen. sp. The experiment in a line: Reversal of keratinization process in hamster tracheal organ culture at concentration of 10e-9 M expressed as percent of active cultures out of 12 cultures. Type of assay: functional, Trachea.
Assay [10] has as its system Cricetinae gen. sp. The experiment in a line: Reversal of keratinization process in hamster tracheal organ culture at concentration of 10e-10 M expressed as percent of active cultures out of 13 cultures. Format: functional, Trachea.
In assay [11] the test system is Cricetinae gen. sp. Briefly: Reversal of keratinization process in hamster tracheal organ culture at concentration of 10e-11 M expressed as percent of active cultures out of 5 cultures. Type of assay: functional, Trachea.
For assay [12], the system named is Cricetinae gen. sp. Briefly: Reversal of keratinization process in hamster tracheal organ culture at concentration of 10e-8 M expressed as percent of active cultures out of 7 cultures. Format: functional, Trachea.
The nature of assay [13]: Relative activity as reciprocal of the ratio of ED50 (retinoid) / ED50 (retinoic acid) when control was 6 x 10e-12. Type of assay: functional.

Take `CC1=C(/C=C/C(C)=C/c2ccc(C(=O)O)cc2)C(C)(C)CCC1`: the Ratio in assay [1] was 1.

A word on the inhibition: it is the percentage by which the read-out fell short of the control. A lower inhibition goes with a weak effect. Regarding `CC1(C)CCC(C)(C)c2cc(-c3ccc4cc(C(=O)O)ccc4c3)ccc21`, the Active culture with Cricetinae gen. sp. [2] stood at 100%; with Cricetinae gen. sp. [3], 95%; in the assay with Cricetinae gen. sp. [4] it was 77%; in the assay on Cricetinae gen. sp. [5], 27%. Moreover, the inhibition stood at 56% in assay [6] and 80% in assay [7]. Moreover, in assay [8], the Ratio was > 10.

On to `CC1=C(/C=C/c2ccc3cc(C(=O)O)ccc3c2)C(C)(C)CCC1`, for which the Active culture worked out at 92% with Cricetinae gen. sp. [9], 46% with Cricetinae gen. sp. [10], 20% in the assay on Cricetinae gen. sp. [11] and 100% in the assay on Cricetinae gen. sp. [12]. In addition, the inhibition was 30% in assay [6] and 48% in assay [7]. Besides, in assay [13], the Ratio came to 0.4.
